# Assay outcomes as filed in PubChem BioAssay.
# Most compounds without a hit are left out; they make up all but 1.6% or so of the library.
# SENP1 FRET inh – inhibitors of human SENP1 SUMO protease catalytic domain; AID 624204; Q9P0U3; recombinant SENP1 catalytic domain, CyPet-SUMO1-YPet FRET cleavage; inhibition, % at 10 µM; 360,000 compounds, 0.21% hits;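 active = inhibition at least 30% at 10 µM, raw YFP signal under a set limit, fluorescence ratio 0.5 to 1.5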
#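 system = hSENP1 catalytic domain, recombinant | reagent = SFCypet-SUMO1-SFYpet substrate at 25 nM | doses = one dose per compound, 10 µM, 0.5% DMSO | incubation = enzyme reaction for 50 min at room temperature, dark | measured by = FRET, CFP and YFP emission | controls = no-enzyme low, enzyme-DMSO high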
# TPT1 inhibitor – C. albicans TPT1 enzyme inhibition; recombinant caTPT1, FP RNA substrate dephosphorylation; inhibition, % at 5 µM; 300,000 compounds, 0.81% hits; AID 1962;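 active = inhibition above the mean of all tested compounds plus 3 SD, set per screening campaign, cut at about 24% in these data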
# HNF4A DNA FP – change in binding of human HNF4 alpha to DNA. activity change, % at 10 µM. P41235. HNF4a-FITC DNA binding, fluorescence polarization, 1 h. 360,000 compounds, 0.3% hits; in the data active = activity change above about 30%, passing the limit was not always enough
# CSN deneddyl inh – inhibitors of human CSN-mediated cullin deneddylation; Q92905; Purified CSN, SCF-Nedd8-OG deneddylation, fluorescence polarization; inhibition, % at 12.5 µM; 360,000 compounds, 0.38% hits; AID 651999;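 active = pattern-corrected inhibition above about 35%, with an unprinted fluorescence ratio check between 0.5 and 1.5, limit read from the data, passing the limit was not always enough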
# Target sequence (Q92905 whole entry, looked up, one chain of several): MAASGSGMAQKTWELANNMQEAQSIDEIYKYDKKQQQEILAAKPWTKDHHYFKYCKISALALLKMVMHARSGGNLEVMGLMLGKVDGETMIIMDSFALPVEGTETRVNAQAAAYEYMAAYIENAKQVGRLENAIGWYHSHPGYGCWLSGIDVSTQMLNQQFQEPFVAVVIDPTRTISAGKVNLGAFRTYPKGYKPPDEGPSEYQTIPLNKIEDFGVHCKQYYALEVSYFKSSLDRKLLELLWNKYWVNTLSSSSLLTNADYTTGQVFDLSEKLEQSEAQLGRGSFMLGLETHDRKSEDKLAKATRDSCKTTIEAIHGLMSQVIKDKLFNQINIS
#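 test system = HEK293T-derived human Csn5 enzyme | amount = 0.24 nM Csn5 enzyme, final concentration | medium = Tris/NaCl/DTT buffer, pH 7.5 | schedule = 90 min reaction at room temperature | signal = FP | evaluation = inhibition of Csn5 cleavage, % | compound dosing = single dose of 12.5 µM compound with 0.25% DMSO | probe or stimulus = 10 nM SCFSkp2-Nedd8OG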
# Rpn11 block – blocks the human proteasome subunit Rpn11; inhibition, % at 20 µM; AID 588493; 360,000 compounds, 0.59% hits; human 26S proteasome, Ub4-pepOG fluorescence polarization; 20S core pre-blocked with epoxomicin;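 active = inhibition at 20 µM, scaled to each plate's controls, above about 33%, limit read from the data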
# Target sequence (O00487 whole entry, looked up): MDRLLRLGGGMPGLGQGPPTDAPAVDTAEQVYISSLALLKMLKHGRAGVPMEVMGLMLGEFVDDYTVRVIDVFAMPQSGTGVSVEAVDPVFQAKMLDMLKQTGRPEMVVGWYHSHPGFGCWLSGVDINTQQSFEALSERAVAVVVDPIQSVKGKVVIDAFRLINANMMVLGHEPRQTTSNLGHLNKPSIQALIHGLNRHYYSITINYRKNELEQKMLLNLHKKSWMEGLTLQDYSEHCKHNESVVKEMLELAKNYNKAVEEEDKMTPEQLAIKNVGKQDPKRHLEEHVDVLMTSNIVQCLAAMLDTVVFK
# Rpn11 inh conf – confirmation of human proteasome Rpn11 inhibitors. shares compounds with Rpn11 block. purified human 26S proteasome, Ub4-pepOG fluorescence polarization; proteasome pretreated with epoxomicin. inhibition, % at 20 µM. 1,900 compounds, 29% hits. AID 602318
# MMP-2 counter – counter-screen for RPN11 inhibitors: inhibition of human MMP-2; shares compounds with Rpn11 block; inhibition, % at 20 µM; 1,900 compounds, 4% hits; recombinant MMP-2, FRET peptide cleavage fluorescence;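 note: human MMP-2 activated beforehand with APMA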
# Thrombin FP – counter-screen for RPN11 inhibitors: inhibition of bovine thrombin | inhibition, % at 20 µM | shares compounds with Rpn11 block | 1,900 compounds, 13% hits | AID 602333 | bovine thrombin cleavage of Ub4-pepOG, fluorescence polarization;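 active = mean inhibition at least 40% at 20 µM, or signal 3 deviations below plate average, so some actives read negative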
# Hits are given with their value; . = inactive; / = no result shown; + = active, no number. Cut-off read from the data, not from the text of the source, unless noted: active = inhibition above about 40%; inactive = the rest.
SMILES,SENP1 FRET inh,TPT1 inhibitor,HNF4A DNA FP,CSN deneddyl inh,Rpn11 block,Rpn11 inh conf,MMP-2 counter,Thrombin FP
N#CNC(=Nc1cccc(F)c1)SCc1ccccc1,.,.,.,.,47.4,.,.,.
O=C(/C=C/c1ccccc1)Nc1scc(-c2ccccc2)c1C(=O)O,.,/,.,.,.,/,/,/
Nc1c(-c2ccccc2)nc(Cl)nc1-c1ccccc1,.,.,.,.,.,/,/,/
CC(=O)N(CCCN1CCOCC1)Cc1ccncc1,.,.,.,.,40,.,.,.
CCOC(=O)CSc1nsc(SCC(=O)OCC)c1C#N,.,.,.,.,.,/,/,/
COc1ccc(CNC(=O)CN(C(=O)c2csnn2)c2ccccc2F)cc1,.,.,.,.,.,/,/,/
Cc1ccc(C(=O)OCC(=O)c2ccccc2)cc1,.,.,.,.,.,/,/,/
O=C(CC1OC(=O)c2ccccc21)Nc1cc(Cl)ccc1N1CCCC1 (centres undefined),.,.,.,.,64.6,62.1,.,.
Cc1cc(C)c(-c2nc3ccccc3s2)[nH]1,.,.,.,.,59.9,.,.,.
CCOC(=O)c1c(NC(=O)C2=C(C)NC(=S)NC2c2ccc(F)cc2F)sc(C)c1C (centres undefined),.,.,.,.,38.4,.,.,.
CC(C)NC(=S)N/N=C/c1sc(N2CCCCC2)nc1-c1cccs1,.,.,40.9,.,53.2,46.4,.,.
COc1cccc(N2CCN(Cc3nc4scc(-c5ccccc5)c4c(=O)[nH]3)CC2)c1,.,.,.,.,53,.,.,.
O=C1NC(=S)S/C1=C\C=C\c1ccc([N+](=O)[O-])o1,.,/,.,.,/,/,/,/
COc1ccc(OCC(=O)Nc2cc(-c3nn4c(C)nnc4s3)ccc2C)cc1,.,.,42.2,.,50.6,.,.,.
C#CCNC(=O)C1=C[C@H](c2csc3ccccc23)C[C@H](OCCCCO)O1,.,.,.,.,.,/,/,/
Nc1ccccc1Nc1cc(-c2ccccc2)[nH]n1,.,/,.,.,42.9,.,.,.
Cc1[nH]nc2c1C(CC(C)C)C(C#N)=C(N)O2 (centres undefined),.,.,.,.,.,/,/,/
Clc1cccc(-c2nc3ccc(Br)cn3c2Cc2ccccc2)c1,.,/,.,.,49.9,.,.,.
C[C@@H]1CN([C@@H](C)CO)C(=O)c2cc(-c3cccnc3)cnc2O[C@H]1CN(C)C(=O)c1cccc(F)c1,.,/,.,.,.,/,/,/
COC(=O)c1ccccc1NC1CC(=O)N(c2c(C)cccc2C)C1=O (centres undefined),.,.,.,.,.,/,/,/
CS(=O)(=O)N(CC(=O)Nc1ccc2c(c1)OCCO2)c1ccc2c(c1)OCO2,.,.,.,.,150,.,.,.
CCN(c1ccccc1)S(=O)(=O)c1ccc(Cl)c(C(=O)NCc2ccco2)c1,.,/,.,.,.,/,/,/
CCN1C[C@@H]2[C@@H]3C(=O)N(C)C(=O)[C@@H]3[C@](Cc3ccccc3)(C1=O)N2C(=O)c1ccc(Br)cc1,.,/,.,.,.,/,/,/
Cc1cccc(C)c1NC(=O)/C(C#N)=C/c1ccsc1,.,.,.,.,.,/,/,/
CC(=O)CSc1nsc(SCC(C)=O)c1C#N,.,.,.,.,45.9,.,49.8,.
SMILES,SENP1 FRET inh,TPT1 inhibitor,HNF4A DNA FP,CSN deneddyl inh,Rpn11 block,Rpn11 inh conf,MMP-2 counter,Thrombin FP
Cc1nc(C)c(C(=O)OCC(=O)Nc2ccc(C)c(C)c2)s1,.,/,.,.,.,/,/,/
N#C/C(=C\c1ccc(Cl)cc1)C(=O)Nc1cccnc1,.,.,.,.,91,.,.,.
COc1ccccc1NC(=O)c1sc2ncn(CC(=O)Nc3ccccc3)c(=O)c2c1C,.,.,.,.,49,.,.,.
COCCNC(=O)C1(C)CCCN(Cc2cc(C(F)(F)F)ccc2Cl)C1 (centres undefined),.,/,.,.,.,/,/,/
COc1ccc(N2C(=O)CCC(C(=O)Nc3cccc(C)n3)C2c2ccc(OC)c(OC)c2)cc1 (centres undefined),.,.,.,.,+,.,.,.
COCCn1c(N)c(C#N)c2nc3ccccc3nc21,.,.,.,.,.,/,/,/
COC(=O)[C@@]12C[C@@H](CC(=O)N3CCN(C(=O)c4ccco4)CC3)C(=O)N(Cc3cccc4ccccc34)C1=CCC(C)(C)C2,.,/,.,.,/,/,/,/
N/C(=N\OC(=O)Oc1ccccc1)c1ccc([N+](=O)[O-])cc1,.,.,.,.,.,/,/,/
Cc1csc(=O)n1CCC(=O)N(C)Cc1c(F)cccc1Cl,.,/,.,.,.,/,/,/
CC(C)(C)OC(=O)[C@H](Cc1ccccc1)NC(=O)c1ncn2c1c(=O)[nH]c1ccc(Br)cc12,.,/,.,.,83,.,.,.
COCC(C)NC(=O)CCSc1nc(-c2ccc(OC)cc2)cc(C(F)(F)F)n1 (centres undefined),.,.,.,.,86,.,.,.
CC(=O)c1ccc(NC(=O)CSc2nnc(-c3ccco3)c(-c3ccco3)n2)cc1,.,.,.,.,.,/,/,/
O=C1Nc2ccccc2OCc2c1cccc2[N+](=O)[O-],.,.,.,.,34.5,.,.,.
Clc1ccc(C2Nc3ccccc3-n3cccc32)cc1 (centres undefined),.,.,.,.,53.8,.,.,.
C#CCOCCOCCOCCNc1nc(N2CCN(C(=O)[C@H](CCCCN)n3cc([C@@H](N)[C@H](C)CC)nn3)CC2)nc(N2CCN(C(=O)[C@H](CCCCN)n3cc([C@@H](N)CC(N)=O)nn3)CC2)n1,.,/,.,.,.,/,/,/
O=C(NCc1n[nH]c(=S)n1-c1ccc(F)cc1)c1ccc(S(=O)(=O)N2CCOCC2)cc1,.,.,32,.,92,.,53,.
CCC(C(=O)NC(C)(C)C)n1c(-c2ccc3c(c2)OCO3)nc2ccccc21 (centres undefined),.,/,.,.,/,/,/,/
COc1ccc(-c2cc(C(=O)Nc3ccc(Br)cc3)no2)cc1,.,.,.,.,59.1,.,.,.
O=[N+]([O-])c1ccc(NN=Cc2ccc(O)cc2)nc1,.,/,.,.,.,/,/,/
COc1cc(/C=C2\C(=N)N3N=C(S(C)(=O)=O)SC3=NC2=O)ccc1OC(=O)c1ccco1,.,.,.,.,44.2,.,.,.
CCCCCCCCCCCCCCC(O)C[N+](C)(CCO)CCO (centres undefined),.,/,.,.,82.6,42.3,.,.
CCOC(=O)c1cccc(NC(=O)Cn2nc(C)n3cccc3c2=O)c1,.,.,.,.,.,/,/,/
CN(C)CCCNc1ccc(-c2n[nH]c(=O)c3ccccc23)cc1[N+](=O)[O-],.,.,.,.,56.1,.,.,.
CC1CC(C)CN(C(=O)C2CCN(S(=O)(=O)c3cccc4cccnc34)CC2)C1 (centres undefined),.,.,.,.,.,/,/,/
O=C(Cc1cccc2ccccc12)Nc1ccc(-c2cc3ccccc3oc2=O)cc1,.,.,.,.,43,.,.,.
O=C(NCCC1=CCCCC1)c1[nH]c(C(F)(F)F)nc1-c1ccccc1,.,/,.,.,.,/,/,/
